Measurements published in ChEMBL document CHEMBL3585348, “Armochaetoglobins A-J: Cytochalasan Alkaloids from Chaetomium globosum TW1-1, a Fungus Derived from the Terrestrial Arthropod Armadillidium vulgare” (J Nat Prod, 2015).

What was measured:
[1] = Cytotoxicity against human BEAS2B cells assessed as cell viability after 48 hrs by MTS assay; assay type: cell-based; settings: BEAS-2B
Method in brief: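 Noncancerous human bronchial epithelial BEAS-2B cells grown in DMEM or RPMI1640 with 10% FBS at 37 °C in 5% CO2, seeded in 96-well plates and allowed 12 h to adhere before compound addition. Viability was read after adding MTS (5 mg/mL) for 4 h at 37 °C, lysing in 10% SDS, and measuring formazan OD at 595 nm.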

[2] = test system: SW480; assay: Cytotoxicity against human SW480 cells assessed as cell viability after 48 hrs by MTS assay; assay type: functional, cell-based; settings: SW480, 48 h
Method in brief: (§1)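 Adherent cells grown in DMEM or RPMI1640 with 10% FBS at 37 °C in 5% CO2, seeded in 96-well plates, and left to adhere 12 h. Compounds were added at 0.0625, 0.32, 1.6, 8 and 40 μM for 48 h, in triplicate, with cisplatin and paclitaxel as positive controls. MTS (5 mg/mL) was added for 4 h at 37 °C, cells lysed in 10% SDS, and OD read at 595 nm.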

[3] = test system: A549; assay: Cytotoxicity against human A549 cells assessed as cell viability after 48 hrs by MTS assay; assay type: functional, cell-based; settings: A549, 48 h; method in brief: as §1
[4] = test system: HL-60; assay: Cytotoxicity against human HL60 cells assessed as cell viability after 48 hrs by MTS assay; assay type: functional, cell-based; settings: HL-60, 48 h
Method in brief: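 HL-60 suspension cells grown in DMEM or RPMI1640 with 10% FBS at 37 °C in 5% CO2, seeded at 1 × 10^5 cells/mL just before dosing. Exposure was 48 h, in triplicate, at 0.0625–40 μM (five concentrations), with cisplatin and paclitaxel controls. MTS (5 mg/mL) was added for 4 h at 37 °C, followed by 10% SDS lysis and OD at 595 nm.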

[5] = test system: SMMC-7721; assay: Cytotoxicity against human SMMC7721 cells assessed as cell viability after 48 hrs by MTS assay; assay type: functional, cell-based; settings: SMMC-7721, 48 h; method in brief: as §1
[6] = test system: MCF7; assay: Cytotoxicity against human MCF7 cells assessed as cell viability after 48 hrs by MTS assay; assay type: functional, cell-based; settings: MCF7, 48 h; method in brief: as §1

Row | Compound | IC50 [1] | IC50 [2] | IC50 [3] | IC50 [4] | IC50 [5] | IC50 [6]
1 | C/C(C=O)=C\C(C)C/C=C/[C@H]1[C@@H]2O[C@]2(C)[C@@H](C)[C@H]2[C@H](Cc3c[nH]c4ccccc34)NC(=O)[C@]21C(=O)CCCO (stereo not given in full) | 15.5 µM | > 40 µM | 16.3 µM | 11.9 µM | 10.6 µM | > 40 µM
2 | CC1=C[C@@H]2/C=C/C[C@H](C)/C=C(\C)C(=O)[C@@H](O)CCC(=O)[C@]23C(=O)N[C@@H](Cc2c[nH]c4ccccc24)[C@@H]3[C@@H]1C | 16 µM | 20.6 µM | 14.3 µM | 12.6 µM | 13.8 µM | 14.8 µM
3 | CC1=C[C@@H]2/C=C/C[C@H](C)/C=C(\C)[C@@H](O)[C@@H](O)CCC(=O)[C@]23C(=O)N[C@@H](Cc2c[nH]c4ccccc24)[C@@H]3[C@@H]1C | > 40 µM | > 40 µM | > 40 µM | > 40 µM | > 40 µM | > 40 µM
4 | C/C1=C\[C@@H](C)C/C=C/[C@H]2C=C(CO)[C@@H](C)[C@H]3[C@H](Cc4c[nH]c5ccccc45)NC(=O)[C@]32C(=O)CCC(=O)C1 | > 40 µM | > 40 µM | > 40 µM | > 40 µM | > 40 µM | > 40 µM
5 | CC(=O)O[C@H]1C(=O)[C@@]2(C)[C@H]([C@H](OC(=O)c3ccccc3)[C@]3(O)C[C@H](OC(=O)[C@H](O)[C@@H](NC(=O)c4ccccc4)c4ccccc4)C(C)=C1C3(C)C)[C@]1(OC(C)=O)CO[C@@H]1C[C@@H]2O [PACLITAXEL] | 0.58 µM | < 0.008 µM | < 0.008 µM | < 0.008 µM | < 0.008 µM | < 0.008 µM
6 | C/C1=C\[C@@H](C)C/C=C/[C@H]2C=C(CO)[C@@H](C)[C@H]3[C@H](Cc4c[nH]c5ccccc45)NC(=O)[C@]32C(=O)/C=C/C(=O)[C@@H]1O | 3.34 µM | 3.9 µM | 8.01 µM | 3.31 µM | 9.83 µM | 4.06 µM
7 | C/C1=C\[C@@H](C)C/C=C/[C@H]2[C@H](O)[C@@]3(C)O[C@@]4(Cc5c[nH]c6ccccc56)NC(=O)[C@]2(C(=O)CCC(=O)C1=O)[C@H]4[C@@H]3C | 16.6 µM | 35.3 µM | 17.7 µM | 18.2 µM | 17.4 µM | 19.1 µM
8 | COC(=O)CCC(=O)[C@@]12C(=O)N[C@@H](Cc3c[nH]c4ccccc34)[C@@H]1[C@H](C)[C@@]1(C)O[C@H]1[C@@H]2/C=C/CC(C)/C=C(\C)C=O (stereo not given in full) | 5.68 µM | 38.2 µM | 19.8 µM | 14 µM | 10.8 µM | 22.7 µM
9 | C/C(C=O)=C\C(C)C/C=C/[C@H]1[C@@H]2O[C@]2(C)[C@@H](C)[C@H]2[C@H](Cc3c[nH]c4ccccc34)NC(=O)[C@]21C(=O)CCC(=O)O (stereo not given in full) | > 40 µM | > 40 µM | > 40 µM | > 40 µM | 25 µM | > 40 µM
10 | C/C(=C\C(C)C/C=C/[C@H]1[C@@H]2O[C@]2(C)[C@@H](C)[C@H]2[C@H](Cc3c[nH]c4ccccc34)NC(=O)[C@]21C(=O)CCCO)CO (stereo not given in full) | 23.1 µM | > 40 µM | 30.9 µM | 16.5 µM | 19.4 µM | > 40 µM
